The values below come from publication PMC2121072 (The Journal of Cell Biology, 1996).

In one test the test system is PDZ domains. In words: Nucleotide binding with radiolabeled GTP. As to conditions: data not shown.
The next test deals with fusion proteins. In words: Competition of labeled ATP binding to fusion proteins. The conditions noted are these: excess of cold, nonlabeled competitor nucleotide.
Test [1] addresses T1, GST-PDZ 1+2+3 fusion protein of hDlg (Homo sapiens, UniProt Q12959). The test can be described thus: Solution nitrocellulose filter ATP-binding assay, GST-PDZ1+2+3 of hDlg. As to conditions: Scatchard analysis, Fig. 4 inset. An outline of the steps: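 Scatchard: 2.0 µg glutathione-eluted, dialysed GST-PDZ1+2+3 incubated in solution with increasing ATP concentrations plus [γ-32P]ATP, 3 h on ice in Hepes pH 7.6 buffer containing 1.0 mM MgCl2. Bound label captured on nitrocellulose filter, washed, scintillation-counted. Parallel GST control at each ATP concentration; cold ATP quantified by absorbance at 259 nm; each value is the average of duplicates.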

For a further test, the system named is PDZ 3 domain of hDlg. In words: Solution filter ATP-binding assay, PDZ3 of hDlg. Also on record: species or system human. As to conditions: 100 nM cold ATP, pH 7.6, 3 h on ice, Fig. 3 B. An outline of the steps: (§1)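 Solution assay: purified protein (GST fusions eluted from glutathione beads with 5.0 mM reduced glutathione, then dialysed into binding buffer) incubated with [γ-32P]ATP (100-500 nCi) plus 100 nM cold ATP. Buffer: 10 mM Hepes pH 7.6, 50 mM KCl, 75 mM NaCl, 1.0 mM MgCl2, 1.0 mM EGTA. Incubated 3 h on ice, filtered through nitrocellulose, washed, scintillation-counted. GST or BSA nonspecific controls; duplicate or triplicate.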

Test [2] deals with GST-PDZ3 fusion protein of Dlg. In words: In vitro ATP binding, Dlg GST-PDZ3. Also on record: species or system Drosophila. The conditions noted are these: data not shown. An outline of the steps:
as §1

Test [3] has as its target T1, GST-PDZ 1+2+3 fusion protein of hDlg. In words: Surface plasmon resonance. It counts as binding. The conditions noted are these: 0.5 or 2.0 mM ATP-Mg2+ complex; orientation of the experiment not stated; data not shown. (In general: SPR reads the build-up and loss of mass on a sensor chip optically.)

Each structure is given as a SMILES string.

T1 sequence (Q12959 201-584): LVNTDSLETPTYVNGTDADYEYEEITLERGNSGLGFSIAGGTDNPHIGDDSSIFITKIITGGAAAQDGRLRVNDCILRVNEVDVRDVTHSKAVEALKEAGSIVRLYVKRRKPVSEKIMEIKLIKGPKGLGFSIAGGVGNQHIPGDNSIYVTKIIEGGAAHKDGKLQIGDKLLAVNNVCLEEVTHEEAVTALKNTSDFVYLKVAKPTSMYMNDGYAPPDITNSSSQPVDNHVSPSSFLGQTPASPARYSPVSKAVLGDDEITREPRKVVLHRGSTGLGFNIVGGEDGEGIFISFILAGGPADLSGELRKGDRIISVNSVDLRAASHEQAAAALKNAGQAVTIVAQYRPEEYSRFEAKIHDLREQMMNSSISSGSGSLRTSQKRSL

With `Nc1nc2c(ncn2[C@@H]2O[C@H](COP(=O)(O)OP(=O)(O)OP(=O)(O)O)[C@@H](O)[C@H]2O)c(=O)[nH]1` [GTP], the “binding of radiolabeled GTP” value in the test with PDZ domains was “no binding”. In addition, in the test with fusion proteins, the “binding of labeled ATP in presence of competitor” value was “succeeded”.

Take `Nc1ncnc2c1ncn2[C@@H]1O[C@H](COP(=O)(O)OP(=O)(O)OP(=O)(O)O)[C@@H](O)[C@H]1O` [ATP]: the “ATP binding sites (Scatchard)” value in test [1] was “single class of binding sites”. Moreover, the ATP binding result in the test with PDZ 3 domain of hDlg is “inactive for ATP binding”; in test [2], “binds ATP in vitro”. Besides, the “binding of labeled ATP in presence of competitor” value with fusion proteins is given as “failed”. In addition, the “effect of ATP on GST-PDZ 1+2+3 / Kv1.4 peptide binding affinity” value in test [3] is given as “No effect on the binding affinity”.
